Xi reactivation = activators of X-chromosome reactivation in mouse fibroblasts; activation, % at 7.58 µM; 360,000 tested, 0.055% active; XiGFP mouse fibroblasts, % GFP-positive cells imaging, 3 d; cells co-treated with 5-aza-dC sensitizer; scaled so ellipticine positive control = 100%;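 active means mean normalized replicate activation at least 10% and every replicate at or above 10%; inconclusive means only one of the two criteria met; inactive means mean below 10% and not all replicates reach 10%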;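 further: 0% = median of on-plate neutral control wells and 100% = ellipticine 6 µM median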
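Material: XiGFP fibroblasts, SV40-immortalized; Buffer or medium: DMEM containing 5-aza-dC; Compound dosing: single point; Times: 3 days compound exposure.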
MITF act = increases MITF-driven TRPM1 promoter luciferase signal; SK-MEL-5 TRPM1-promoter luciferase, 24 h; % of positive control, neutral wells = 0; activation, % at 12.5 µM; 300,000 tested, 0.75% active; AID 588334;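 active means mean activation of at least 80% with every replicate also reaching 80%; inconclusive means mean reaches 80% but some replicate falls short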;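 further: 0% = neutral control wells and 100% = parthenolide positive control wells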
Wnt bcat act = activators of Wnt/beta-catenin signaling; Wnt/beta-catenin reporter cell assay, activator, plate reader; activation, % at 9.35 µM; 300,000 tested, 1.2% active; in the data active means activation above about 30%, passing the limit was not always enough; inconclusive means no clear call, values can overlap the other calls;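 further: 0% = neutral control wells and 100% = positive control wells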
Vif imaging = inhibitors of HIV Vif. HEK293T cells, Vif self-association by quenched fluorescence, imaging, 24 h. inhibition, % at 7.49 µM. 340,000 tested, 0.35% active. AID 602346; in the data active means inhibition above about 50%, passing the limit was not always enough; inconclusive means no clear call, values can overlap the other calls; inactive means below about 31%
esBAF inh = inhibitors of esBAF chromatin remodeling in mouse ES cells; reporter increase, % at 12.5 µM; Bmi1-luciferase knock-in reporter, 24 h; 100% = twice the neutral-well signal; 350,000 tested, 2% active; AID 602393; in the data active means activation above about 40%; inconclusive means no clear call, values can overlap the other calls;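 further: 0% = median of the plate's neutral control wells and 100% = double that signal; a rise in the Bmi1 reporter signal indicates esBAF inhibition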
The depositor's hits bear a star; ? = inconclusive; . = no result given; + = active, no number. Most compounds without a hit are left out; they make up all but 2.6% or so of the library.

SMILES	Xi reactivation	MITF act	Wnt bcat act	Vif imaging	esBAF inh
COc1ccc2c3c([nH]c2c1)[C@H](CO)N(Cc1ccccc1)CC31CN(CC2CC2)C1	0	.	.	.	.
C/C(=N\NC(=O)c1c([N+](=O)[O-])c(C)nn1C)c1ccc(NC(=O)C2CCCC2)cc1	1	-17	-4	64*	-19
CSc1nnnn1-c1c(C)cccc1C	0	-16	0	51*	.
CC(C)(C)NC(=S)N/N=C\c1ccc(-c2ccc([N+](=O)[O-])cc2)o1	66*	.	0	.	-14
C[C@@H]1CN([C@@H](C)CO)C(=O)c2cc(-c3ccc(F)cc3)cnc2O[C@@H]1CN(C)Cc1ccccn1	-1	.	.	.	5
Cc1ccc([N+](=O)[O-])cc1N/C=C/C(=O)c1ccco1	.	16	-1	-9	55*
CC(=NNc1ccc([N+](=O)[O-])cn1)c1ccccc1	0	92*	6	-4	88*
C[C@H]1CN([C@@H](C)CO)C(=O)c2cc(C#CCc3ccccc3)cnc2O[C@H]1CN(C)C(=O)Cc1cccnc1	-1	.	.	.	-8
Cc1nnc(CN(C)C(=O)c2cc(COc3ccc(F)cc3Cl)on2)o1	0	48	18	21	53*
C[C@H]1CN([C@@H](C)CO)C(=O)Cc2cc(NC(=O)Cc3ccccc3)ccc2O[C@H]1CN(C)C(=O)NC1CCCCC1	0	.	.	.	6
Cc1cn(CCC(=O)Nc2ccc(N3CCOCC3)cc2)c2ccccc12	0	81*	16	4	?
COc1cc(OC)cc(-c2cc3ccc(OC)cc3cn2)c1	1	64	16	18	24
Cc1ccc(C(=O)Nc2cccc(-c3ccc(N4CCOCC4)nn3)c2)cc1	1	75	36*	11	52*
Cc1ccccc1Cn1nnc(C(=O)Nc2ccc3c(c2)OCCO3)c1N	0	91*	46*	-3	68*
N#Cc1nc(-c2ccc(Cl)cc2)oc1NCCc1ccccn1	.	27	36*	-19	24
c1cncc(Nc2nc(-c3cccs3)cs2)c1	.	52	16	-12	69*
O=C(Nc1ccccc1)c1cc(C2CCCN(C(=O)c3cccs3)C2)on1 (stereo not drawn)	0	.	34*	-1	56*
C[C@H]1CC=CC[C@H](c2ccc(F)cc2)NC(=O)[C@H](C)N(C)C(=O)c2ccccc2O1 (mixture of isomers)	0	.	.	.	.
COC(=O)c1ccc(NC(=S)Nc2ccc(O)cc2)cc1	0	3	1	5	.
COc1cc(SC)ccc1C(=O)Nc1ccncc1	0	-8	27	-4	.
Cc1cccnc1NC(=S)NCCc1ccccc1	0	?	40*	5	?
COc1ccc(NC(=O)Nc2ccc3c(c2)C(=O)N([C@H](C)CO)C[C@H](C)[C@H](CN(C)C(=O)Nc2ccc4c(c2)OCO4)OCCCC[C@@H](C)O3)cc1	0	.	.	.	-6
N#Cc1ccccc1OCC(=O)Nc1ccc2c(c1)OCO2	0	.	3	-2	65*
O=C(C[C@@H]1C[C@@H]2c3cc(NC(=O)Cc4ccncc4)ccc3O[C@@H]2[C@H](CO)O1)NCC1CC1	0	.	.	.	-1
CC(/C=N/NC(=O)Cc1cccs1)=C\c1ccccc1	0	124*	.	17	.
SMILES	Xi reactivation	MITF act	Wnt bcat act	Vif imaging	esBAF inh
CO[C@H]1CN(C)C(=O)c2cc(NS(=O)(=O)c3cn(C)cn3)ccc2OC[C@H](C)N(Cc2cccc(F)c2)C[C@H]1C	0	.	.	.	-2
COc1cc(CC(=O)O)c(C(C)=O)cc1OC	.	-12	.	-3	48*
Cc1cccc(OCCCn2c(=O)sc3ccccc32)c1	.	61	.	.	54*
CC(C)NC(=O)Nc1ccc2c(c1)C(=O)N([C@H](C)CO)C[C@@H](C)[C@@H](CN(C)S(C)(=O)=O)O2	-1	.	.	.	-3
Cc1cccc(NC(=O)NC(=O)c2ccccc2)n1	0	43	37*	-5	.
Cc1ccc(NC(=O)c2cc3ccccc3o2)nc1	0	28	65*	0	.
CCCc1cc(C(=O)Nc2cc(C)ccc2O)no1	0	71	-11	-3	57*
Cc1ccccc1NC(=O)Nc1nc2ccc(S(C)(=O)=O)cc2s1	0	47	?	4	.
Clc1ccc(/C=N/Nc2nnc(Cl)c3ccccc23)cc1	.	39	11	-6	90*
Cc1cccc(NC(=O)c2cnc3sccn3c2=O)c1	0	.	29	.	-10
Cc1ccc(C(=O)Nc2sc3c(c2C#N)CCCCC3)cc1C	.	119*	.	.	.
CN(C)CCCNc1ncnc2c1c(-c1ccccc1)cn2-c1ccccc1	0	22	-8	14	3
CCCC#Cc1ccc2c(c1)O[C@@H](CN(C)C)[C@H](C)CN([C@@H](C)CO)S2(=O)=O	0	.	.	.	3
O=C(c1cccc(F)c1)N1CC2(C1)[C@H](c1ccccc1)[C@H](CO)N2C(=O)C1CC1	0	.	.	.	.
O=C(Nc1nc(-c2cc3ccccc3oc2=O)cs1)c1ccco1	0	.	5	.	9
O=C(c1ccc2nc(Cc3cccc(Cl)c3)oc2c1)N1CCOCC1	0	102*	19	.	.
CCc1nc(N2[C@H](C#N)[C@@H](c3ccccc3-c3ccccc3C)[C@H]2CO)sc1C	0	.	.	.	.
COc1cccc(C(O)c2nc(-c3ccc(N(C)C)cc3)cs2)c1 (stereo not drawn)	0	.	19	-32	45*
COc1ccc2cc(CCC(C)=O)ccc2c1	0	108*	2	6	58*
CCCOc1ccc(C(=O)Nc2ccc3c(c2)OCO3)cc1	0	68	43*	.	20
Cc1ccsc1/C=N/NC(=O)c1ccncc1	0	3	1	8	.
Cc1occc1C(=O)O/N=C(\N)c1ccc(Cl)cc1	1	.	63*	-4	64*
COc1ccc(CCNC(=O)C(C)SCc2ccccc2)cc1 (stereo not drawn)	0	14	1	13	5
COc1cccc(-n2cc(-c3ccc(F)cc3)[nH]c2=S)c1	0	41	18	-2	55*
O=C(/C=C1\OCc2ccccc21)c1ccccc1	0	.	45*	.	.
COc1ccccc1NC(=S)N1CCN(C(=O)C2CCCO2)CC1 (stereo not drawn)	0	2	2	64*	.
C=CCn1c(SCC(=O)Nc2ccc3c(c2)OCO3)nnc1-c1cc(Br)ccc1O	.	-11	47*	-2	6
CCN1/C(=C/c2ccc3cc(C)ccc3[n+]2CC)Sc2ccc3sccc3c21	.	-100	.	16	-87
O=C1/C(=C/c2cccs2)SC(=S)N1CCC(=O)N1CCCCC1CCO (stereo not drawn)	0	35	9	-4	60*
CS(=O)(=O)c1cccc(C(=O)Nc2ccc(-c3nc4ccccc4[nH]3)cc2)c1	0	42	5	-9	15
